# Measured values as given in ChEMBL document CHEMBL4665656, “Toxicity, bioactivity, release of HS in vivo and pharmaco-kinetics of HS-donors with thiophosphamide structure” (Eur J Med Chem, 2019).
# Columns and labels:
# [1] = Toxicity in Wistar rat assessed as effect on WBC level at 0.01 mmol/kg, ip, administered daily for 14 days (reference value: 5.82 10^9/L); details: in vivo, 336 h, time 14 day
# [2] = Induction of H2S generation assessed as Cmax at 150 uM incubated at 22 degC and pH 1.2 by fluorescence spectrophotometry; type: functional
# Procedure, shortened: (§1)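 Donor at 150 µM final, mixed with 200 µM sulfonyl-azide fluorescent probe in buffer/acetonitrile (1:9) at set pH. Cuvette held in a water bath at 22 °C or 37 °C, with fluorescence read three times at intervals. H2S was quantified from a Na2S standard curve (0–200 µM, probe 200 µM).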
# [3] = Induction of H2S generation assessed as half life at 150 uM incubated at 22 degC and pH 5 by fluorescence spectrophotometry; type: functional; procedure, shortened: as §1
# [4] = Toxicity in zebra fish assessed as decrease in hatching rate at <=20 uM measured after 120 hpf by microscopic analysis relative control; design: species or system Danio rerio; scale not given: the % may be the effect or the level left; details: zebrafish, 5 µM
# [5] = Toxicity in Wistar rat assessed as effect on platelet level at 0.01 mmol/kg, ip, administered daily for 14 days (reference value: 8.57 10^9/L); details: in vivo, 336 h, time 14 day
# [6] = Induction of H2S generation assessed as half life at 150 uM incubated at 37 degC and pH 7.4 by fluorescence spectrophotometry; type: functional; procedure, shortened: as §1
# [7] = Toxicity in zebra fish assessed as survival rate at 0.5 uM measured after 120 hpf by microscopic analysis; design: species or system Danio rerio; details: zebrafish
# Procedure, shortened: (§2)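 Wild-type AB zebrafish embryos were checked at 4 hpf, and normally developed ones were used. There were 100 embryos per group, split into three replicates, one per well in 200 µL solution under sealing film. Mortality was recorded at 24–168 hpf. Vehicle control was DMF diluted 1:1000. Values are mean ±SD of three independent experiments.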
# [8] = Acute toxicity in juvenile zebrafish assessed as decrease in locomotor activity measured as swimming distance at 10 uM measured at 144 hpf; design: species or system Danio rerio; details: in vivo, dose […]
# Procedure, shortened: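 Wild-type AB zebrafish bred at 28 °C on a 14 h/10 h light cycle; normally developing embryos were selected at 4 hpf. Total swimming distance of juveniles was recorded over 5 min under visible light. DMF (1:1000) was the vehicle control, n = 100, three independent experiments, mean ± SD.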
# [9] = Induction of H2S generation assessed as Cmax Induction of H2S generation assessed as Cmax at 150 uM incubated at 37 degC and pH 7.4 by fluorescence spectrophotometry; type: functional; procedure, shortened: as §1
# [10] = Toxicity in Wistar rat assessed as effect on hemoglobin level at 0.01 mmol/kg, ip, administered daily for 14 days (reference value: 98 g/l); details: in vivo, 336 h, time 14 day
# [11] = Drug metabolism in Wistar rat liver homogenate assessed as metabolite 3b retention time incubated for 36 hrs by LC-MS analysis; type: ADME, tissue-based; details: tissue homogenate
# H9c2 = assay: Cardioprotective activity against H2O2- induced toxicity in rat H9c2 cells assessed as increase in survival rate at 50 uM incubated for 8 hrs co-treated with 50 uM H2O2 measured after 24 hrs by MTT assay relative to control; type: functional
# Procedure, shortened: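 H9c2 cardiomyocytes injured with H2O2 (50, 200 or 400 µM) for 8 h together with compound (10–100 µM). Survival rate measured against the H2O2 model group. Six independent experiments, mean ± sd.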
# [12] = Induction of H2S generation assessed as Cmax at 150 uM incubated at 22 degC and pH 7.4 by fluorescence spectrophotometry; type: functional; procedure, shortened: as §1
# [13] = Induction of H2S generation assessed as half life at 150 uM incubated at 22 degC and pH 8 by fluorescence spectrophotometry; type: functional; procedure, shortened: as §1
# [14] = Induction of H2S generation assessed as half life at 150 uM incubated at 22 degC and pH 1.2 by fluorescence spectrophotometry; type: functional; procedure, shortened: as §1
# A549 = assay: Cytotoxicity in human A549 cells assessed as growth inhibition incubated for 24 hrs by MTT assay; type: functional, cell-based; details: A549, 24 h
# Procedure, shortened: (§3)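 Cells were grown in RPMI 1640 with 10% FBS at 37 °C and 10% CO2, seeded at 6×10^3 cells/well. Exposure was 24 h, with viability by MTT, in triplicate cultures. IC50 was reported as mean ± SD.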
# [15] = Toxicity in Wistar rat assessed as effect on RBC level at 0.01 mmol/kg, ip, administered daily for 14 days (reference value: […]); details: in vivo, 336 h, time 14 day
# [16] = Toxicity in zebra fish assessed as decrease in survival rate at <=20 uM measured after 120 hpf by microscopic analysis relative control; design: species or system Danio rerio; details: zebrafish; procedure, shortened: as §2
# RAW264.7 = assay: Anti-inflammatory activity in mouse RAW264.7 cells assessed as inhibition of LPS-induced NO production preincubated for 4 hr followed by LPS addition and measured after 24 hrs relative to control; type: functional, cell-based; details: dose 100.0 µM, time 28.0 hrs
# Procedure, shortened: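 RAW264.7 cells exposed to LPS 1 µg/mL with compound (20 and 100 µM) for 24 h. Nitrite in medium measured by Griess reagent, […], against a sodium nitrite standard curve (0–100 µM). Four parallel groups, mean ± SD.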
# [17] = Induction of H2S generation assessed as Cmax at 150 uM incubated at 22 degC and pH 5 by fluorescence spectrophotometry; type: functional; procedure, shortened: as §1
# [18] = Induction of H2S generation assessed as Cmax at 150 uM incubated at 22 degC and pH 8 by fluorescence spectrophotometry; type: functional; procedure, shortened: as §1
# [19] = Induction of H2S generation assessed as half life at 150 uM incubated at 37 degC and pH 8 by fluorescence spectrophotometry; type: functional; procedure, shortened: as §1
# [20] = Toxicity in zebra fish assessed as hatching rate at 0.5 uM measured after 120 hpf by microscopic analysis; design: species or system Danio rerio; details: zebrafish
# [21] = Induction of H2S generation assessed as half life at 150 uM incubated at 37 degC and pH 1.2 by fluorescence spectrophotometry; type: functional; procedure, shortened: as §1
# WI-38 = assay: Cytotoxicity in human W138 cells assessed as growth inhibition incubated for 24 hrs by MTT assay; type: cell-based; details: WI-38, 24 h; procedure, shortened: as §3
# [22] = Toxicity in Wistar rat assessed as congested central venous and hepatic sinuses and swollen hepatocytes at 0.01 mmol/kg, ip administered for 14 days; type: organism-based; details: in vivo, 336 h, time 14 day
# Procedure, shortened: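 Wistar rats (6/group) dosed ip daily for 14 days with compound in 10% DMSO; vehicle controls received 10% DMSO. Liver, kidney and spleen were fixed in 4% glutaraldehyde, sectioned, H-E stained and examined microscopically.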
# [23] = Induction of H2S generation assessed as Cmax at 150 uM incubated at 37 degC and pH 5 by fluorescence spectrophotometry; type: functional; procedure, shortened: as §1
# HepG2 = assay: Cytotoxicity in human HePG2 cells assessed as growth inhibition incubated for 24 hrs by MTT assay; type: functional, cell-based; details: HepG2, 24 h; procedure, shortened: as §3
# HT-29 = assay: Cytotoxicity in human HT-29 cells assessed as growth inhibition incubated for 24 hrs by MTT assay; type: functional, cell-based; details: HT-29, 24 h; procedure, shortened: as §3
# [24] = Toxicity in zebra fish embryo assessed as decrease in spontaneous movement at 5 uM measured after 24 hpf by microscopic analysis; design: species or system Danio rerio; details: zebrafish
# Procedure, shortened: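 Normal AB embryos were exposed to compound or DMF vehicle (1:1000) from 4 to 24 hpf. Ten embryos per group were chosen at random. Spontaneous movement was recorded for 5 min under a stereoscopic dissecting microscope and expressed as frequency per min. Values are mean ±SD of three independent experiments.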
Compound,Activity [1],Cmax [2],T1/2 [3],Activity [4],Activity [5],T1/2 [6],Activity [7],Activity [8],Cmax [9],Activity [10],Retention_time [11],Activity (H9c2),Cmax [12],T1/2 [13],T1/2 [14],IC50 (A549),Activity [15],Activity [16],Activity (RAW264.7),Cmax [17],other results
S=P1(c2ccccc2)NCCCO1 (stereo not given),3.23 10^9/L,25 µM,34.1 min,50%,628 10^9/L,35.7 min,Non-Toxic,257 mm,26.5 µM,190 g/L,8.63 min,17.1%,25.1 µM,35.1 min,35 min,886 µM,8.42 10^12/L,50%,Dose-dependent effect,24.9 µM,Cmax [18]: 25.6 µM; T1/2 [19]: 34.9 min; Activity [20]: Non-Toxic; T1/2 [21]: 35.4 min; IC50 (WI-38): 720 µM; Activity [22]: Toxic; Cmax [23]: 35.8 µM; IC50 (HepG2): 629 µM; IC50 (HT-29): 1050 µM; Activity [24]: Toxic
O=C([O-])[C@H](Cc1cc2ccccc2[nH]1)NP([O-])(=S)c1ccccc1.[Li+].[Li+] (stereo not given in full),4.01 10^9/L,118 µM,3.53 min,50%,530 10^9/L,3.07 min,Non-Toxic,216 mm,124 µM,168 g/L,7.9 min,25.5%,117 µM,8.54 min,2.97 min,433 µM,5.98 10^12/L,50%,Dose-dependent effect,117 µM,Cmax [18]: 118 µM; T1/2 [19]: 7.85 min; Activity [20]: Non-Toxic; T1/2 [21]: 1.51 min; IC50 (WI-38): 724 µM; Activity [22]: Toxic; Cmax [23]: 124 µM; IC50 (HepG2): 315 µM; IC50 (HT-29): 742 µM; Activity [24]: Toxic
